Results as given in paper PMC2992437 (ACS chemical neuroscience, 2010).
Where two headings read alike, the source gives them in different places. Blank lines part the entries; values can stand above or below the compound they belong to.

What was measured:
[1] = system: NPS induced hyperlocomotion; details: cited from earlier work
NPSR [2] = target: T1, NPSR (Homo sapiens, UniProt Q6W5P4); assay: Radioligand binding assay, displacement of [125I]Y10-NPS on CHO-NPSR cells
T1 sequence (Q6W5P4 1-371): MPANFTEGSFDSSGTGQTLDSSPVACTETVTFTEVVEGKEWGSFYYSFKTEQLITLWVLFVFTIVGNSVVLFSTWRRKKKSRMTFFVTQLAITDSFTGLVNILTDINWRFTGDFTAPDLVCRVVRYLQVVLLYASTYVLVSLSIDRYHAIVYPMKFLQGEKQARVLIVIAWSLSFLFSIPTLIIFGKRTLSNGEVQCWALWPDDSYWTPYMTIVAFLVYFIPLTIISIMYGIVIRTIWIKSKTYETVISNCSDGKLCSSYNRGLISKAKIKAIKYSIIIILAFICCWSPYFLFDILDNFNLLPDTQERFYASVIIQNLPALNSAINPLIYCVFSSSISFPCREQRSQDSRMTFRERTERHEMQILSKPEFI
Method in brief: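 Whole CHO-NPSR cells at about 95% confluence were washed with PBS. They were then incubated for 90 min at room temperature in DMEM with 0.1% BSA, 0.15 nM [125I]Y10-NPS and increasing concentrations of unlabeled human NPS or test compound. Nonspecific binding was taken with 1 μM NPS. Cells were washed in ice-cold PBS, lysed in 1 N NaOH and gamma-counted. Experiments were run in duplicate.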

NPSR [3] = target: T1, NPSR; assay: cAMP assay; assay type: cell-based; details: Table 5
NPSR [4] = target: T1, NPSR; assay: Intracellular calcium assay; assay type: cell-based

cAMP activity (in words) (NPSR [3]): no cAMP activity
Compound: COc1cccc(C2c3c(ncn(-c4ccccc4C#N)c3=N)Oc3ccc4ccccc4c32)c1 (centres unmarked) [Compound 3aa, 10-(2-Cyanophenyl)-12-(3-methoxyphenyl)-12H-naphtho[1',2':5,6]pyrano[2,3-d]pyrimidin-11-imine]

IC50 (NPSR [4]): > 30000 nM
Compound: COc1ccc(C2c3c(N)nc(Cc4ccccc4)nc3Oc3ccc4ccccc4c32)cc1OC (centres unmarked) [Compound 10a]

Further lines, the compound ahead of its results:

Compound: O=C1OC(c2ccccc2)(c2ccccc2)N2CCN(C(=O)NCc3ccc(F)cc3)CC12 (centres unmarked) [Compound 1, N-(4-fluorobenzyl)-1-oxo-3,3-diphenyltetrahydro-1H-oxazolo[3,4-a]pyrazine-7(3H)-carboxamide]
effect on NPS induced hyperlocomotion ([1]; mice): partially reduce the NPS induced hyperlocomotion

Compound: CCC(C)(CCN1CCOCC1)N(Cc1cc2ccccc2n(C)c1=O)C(=O)C1CCCCC1 (centres unmarked) [Compound 2, N-(3-methyl-1-morpholinopentan-3-yl)-N-((1-methyl-2-oxo-1,2-dihydroquinolin-3-yl)methyl)cyclohexanecarboxamide]
effect on NPS induced hyperlocomotion ([1]; initial pharmacological results): capacity to reduce the NPS induced hyperlocomotion

Compound: COc1ccc(C2c3c(ncn(CCN4CCOCC4)c3=N)Oc3ccc4ccccc4c32)cc1OC (centres unmarked) [Compound 3a, 10-(2-morpholinoethyl)-12-(3,4-dimethoxyphenyl)-12H-naphtho[1',2':5,6]pyrano[2,3-d]pyrimidin-11-imine]
Ki (NPSR [2]): 210 nM
